Reference: ChEMBL document CHEMBL4007443, “Discovery of Potent Human Glutaminyl Cyclase Inhibitors as Anti-Alzheimer's Agents Based on Rational Design” (J Med Chem, 2017)
Calls of active or inactive are those of the source. The calls are words filed in the database; no cut-off is given here.

Key:
[1] = Cytotoxicity against mouse HT22 cells assessed as cell viability at 10 uM after 18 hrs by MTT assay; assay type: cell-based, HT-22; conditions: read-out: Activity
In short: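 HT-22 mouse hippocampal cells grown in DMEM with 10% FBS at 37 °C, 5% CO2. Cells seeded at 5000/well the day before and exposed to compound at 10 µM for 18 h at 37 °C. MTT added for 3 h, formazan dissolved in DMSO, absorbance read at 570 nm. Viability expressed relative to vehicle control (100%).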

Mus musculus [2] = test: Antialzheimer activity in human amyloid beta (3 to 40) induced acute ICR mouse Alzheimer's disease mouse model assessed as inhibition of amyloid beta (N3pE to 40) formation in brain at 10 mM, icv by sandwich ELISA; assay type: functional
In short: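 Acute model: male ICR mice, 5 weeks old (25 g, n = 4), anaesthetized and given 5 µg human Aβ3-40 in 5 µL PBS by stereotaxic injection into deep cortex/hippocampus (AP -2.0, ML 1.2, DV 1.0 mm from bregma). Inhibitor given by the same intracerebral route or i.p. Brain extracts taken next day; Aβ N3pE-40 quantified by sandwich ELISA. Percent inhibition is relative to vehicle; one-way ANOVA with Bonferroni.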

[3] = biological target: Glutaminyl-peptide cyclotransferase (Mus musculus, UniProt Q9CYK2); test: Inhibition of mouse glutaminyl cyclase assessed as reduction in conversion of H-Gln-AMC hydrobromide to pGlu-AMC preincubated with substrate for 10 mins followed by enzyme addition by pGAPase coupled fluorometry
[4] = Stability in mouse liver microsomes assessed as compound remaining after 30 mins; assay type: ADME, microsome; conditions: read-out: Stability
Mus musculus [5] = test: Cognition enhancement activity in 5XFAD Alzheimer's disease mouse model assessed as increase in duration of time spent in target quadrant administered intraperitoneally starting from 19 to 34 weeks of age by Morris water maze test; assay type: functional
In short: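 Male 5XFAD mice (n = 6 vehicle, n = 6 treated) received the compound i.p. from 19 weeks of age for 3 months, housed singly on a 12:12 h light cycle. Morris water maze: four hidden-platform training trials per day for 5 days, scoring escape latency. Probe trial 24 h later with the platform removed, scoring time in the target quadrant.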

Mus musculus [6] = test: Toxicity in APP/PS1 transgenic Alzheimer's disease mouse model administered via icv for 3 weeks; conditions: in vivo, icv_or_intrathecal, 504 h
Mus musculus [7] = species on record: Mus musculus; test: animal or person; conditions: ICR, ip, read-out: INH
Mus musculus [8] = species on record: Mus musculus; conditions: ICR, 25 mg/kg

Glutaminyl-peptide cyclotransferase, sequence (Q9CYK2 whole entry): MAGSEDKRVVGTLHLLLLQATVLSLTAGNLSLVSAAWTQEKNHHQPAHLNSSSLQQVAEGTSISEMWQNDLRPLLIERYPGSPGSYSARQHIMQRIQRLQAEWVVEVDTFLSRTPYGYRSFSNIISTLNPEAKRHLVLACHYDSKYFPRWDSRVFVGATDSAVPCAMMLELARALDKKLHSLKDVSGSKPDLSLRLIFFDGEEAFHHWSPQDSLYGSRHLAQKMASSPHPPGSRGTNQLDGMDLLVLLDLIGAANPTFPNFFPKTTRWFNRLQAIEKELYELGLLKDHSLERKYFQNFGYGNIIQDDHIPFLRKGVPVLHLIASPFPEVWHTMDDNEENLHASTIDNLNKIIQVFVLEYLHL

| IC50 [3] [µM] | remaining at 0.5 h [4] [%] | SMILES | viability at 18 h, 10 µM [1] [%] | inhibition (INH) (Mus musculus [2]) [%] | Activity (Mus musculus [5]) | Activity (Mus musculus [6]) | inhibition in vivo at 25 mg/kg (Mus musculus [7]) [%] | inhibition (Mus musculus [8]) |
| --- | --- | --- | --- | --- | --- | --- | --- | --- |
| – | – | COc1cc(NC(=S)NCCCn2cncc2C)ccc1OCCC1CCN(C)CC1 | 100 | 18.7 | – | – | – | – |
| 0.0126 | 50 | COc1cc(NC(=S)NCCCn2cncc2C)ccc1OCCCCc1ccnc(N)c1 | 100 | 66.1 | Active | Non-Toxic | 54.7 | – |
| – | – | COc1cc(NC(=S)NCCCn2cncc2C)ccc1OCCCN | 100 | 64.6 | – | – | – | inactive |
| – | – | COc1cc(NC(=S)NCCCn2cncc2C)ccc1OCCN1CCNCC1 | 100 | 77.2 | – | – | 3.6 | – |
| – | – | COc1cc(NC(=S)NCCCn2cncc2C)ccc1OCCCCNc1ncccn1 | 100 | 27.3 | – | – | – | – |
| – | – | COc1cc(NC(=S)NCCCn2cncc2C)ccc1OCCCCN(C)C | 100 | 35.7 | – | – | – | – |
| – | – | COc1cc(NC(=S)NCCCn2cncc2C)ccc1OCCc1ccnc(N)c1 | 100 | 38 | – | – | – | – |
| 0.0215 | – | COc1ccc(NC(=S)NCCCn2cncc2C)cc1OC | 100 | 41.6 | – | – | – | inactive |
| – | – | COc1cc(NC(=S)NCCCn2cncc2C)ccc1OCCCCN1CCNCC1 | 100 | 29.2 | – | – | – | – |
